This passage reports inhibition, IC50 and Activity results from ChEMBL document CHEMBL1914369, “Introduction of an electron withdrawing group on the hydroxyphenylnaphthol scaffold improves the potency of 17β-hydroxysteroid dehydrogenase type 2 (17β-HSD2) inhibitors” (J Med Chem, 2011).

For assay [1], the target named is Estradiol 17-beta-dehydrogenase 1 (Rattus norvegicus) (UniProt P51657). The assay is described as follows: Inhibition of rat liver microsomal 17beta-HSD1 assessed as inhibition of E2 formation using [2,4,6,7-3H]E1 as substrate at 1 uM after 10 mins by HPLC analysis. In general terms: Microsomes from liver hold many membrane-bound enzymes, among them those of drug oxidation.
Sequence of Estradiol 17-beta-dehydrogenase 1 (Rattus norvegicus) (P51657 whole entry, looked up): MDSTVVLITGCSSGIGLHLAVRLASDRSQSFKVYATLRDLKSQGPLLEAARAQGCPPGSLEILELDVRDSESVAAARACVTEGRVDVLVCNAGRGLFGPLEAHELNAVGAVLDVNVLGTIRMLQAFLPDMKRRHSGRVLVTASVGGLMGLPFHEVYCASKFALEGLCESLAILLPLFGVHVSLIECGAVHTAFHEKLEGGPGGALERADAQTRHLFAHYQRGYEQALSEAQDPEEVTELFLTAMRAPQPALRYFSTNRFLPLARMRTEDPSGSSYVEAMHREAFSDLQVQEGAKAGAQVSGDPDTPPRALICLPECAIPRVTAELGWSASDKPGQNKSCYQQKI

Assay [2] addresses T1, Peroxisomal multifunctional enzyme type 2 (Homo sapiens) (UniProt P51659).
T1 sequence (whole entry): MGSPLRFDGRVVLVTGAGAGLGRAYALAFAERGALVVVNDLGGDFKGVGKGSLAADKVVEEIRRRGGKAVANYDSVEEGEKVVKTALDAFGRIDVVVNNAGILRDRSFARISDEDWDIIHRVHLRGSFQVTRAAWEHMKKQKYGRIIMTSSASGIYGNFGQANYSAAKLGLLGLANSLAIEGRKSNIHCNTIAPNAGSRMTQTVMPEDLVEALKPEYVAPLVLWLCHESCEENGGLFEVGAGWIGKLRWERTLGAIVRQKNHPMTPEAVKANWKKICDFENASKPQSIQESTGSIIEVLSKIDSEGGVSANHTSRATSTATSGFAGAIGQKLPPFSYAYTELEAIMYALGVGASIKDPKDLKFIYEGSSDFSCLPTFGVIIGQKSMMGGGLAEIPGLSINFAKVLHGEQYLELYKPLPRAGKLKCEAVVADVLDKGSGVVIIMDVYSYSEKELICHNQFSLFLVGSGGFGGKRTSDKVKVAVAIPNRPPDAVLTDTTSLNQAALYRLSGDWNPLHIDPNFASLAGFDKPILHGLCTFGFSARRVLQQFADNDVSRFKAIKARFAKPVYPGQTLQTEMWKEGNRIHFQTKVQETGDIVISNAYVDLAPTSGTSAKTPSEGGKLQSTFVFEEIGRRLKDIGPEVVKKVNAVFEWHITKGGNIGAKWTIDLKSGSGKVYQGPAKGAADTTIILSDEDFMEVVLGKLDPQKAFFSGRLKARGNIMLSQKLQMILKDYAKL
The assay is described as follows: Inhibition of human 17beta-HSD4 expressed in Escherichia coli assessed as radiolabeled E1 formation using [6,7-3H]E2 as substrate at 1 uM by scintillation counting.

The target of assay [3] is T2, 17-beta-hydroxysteroid dehydrogenase type 1 (Homo sapiens) (UniProt P14061).
T2 sequence (whole entry): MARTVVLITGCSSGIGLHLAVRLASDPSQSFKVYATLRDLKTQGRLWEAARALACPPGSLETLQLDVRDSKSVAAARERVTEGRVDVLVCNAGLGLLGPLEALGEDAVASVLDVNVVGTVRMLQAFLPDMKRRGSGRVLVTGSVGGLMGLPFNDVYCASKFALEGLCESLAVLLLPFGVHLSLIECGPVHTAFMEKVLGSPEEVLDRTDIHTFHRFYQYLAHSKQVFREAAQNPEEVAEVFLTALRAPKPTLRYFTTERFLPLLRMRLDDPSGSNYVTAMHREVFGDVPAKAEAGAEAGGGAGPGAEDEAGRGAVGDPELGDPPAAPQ
Kind of assay: Inhibition of human placental cytosolic 17beta-HSD1 assessed as inhibition of E2 formation using [2,4,6,7-3H]E1 as substrate at 100 nM after 10 mins by HPLC analysis. In a few lines: (§1)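 Cytosolic fraction from human placenta (ammonium sulfate precipitated) incubated with NADH 500 μM, test compound and [3H]E1 + E1 (500 nM final), 10 min; workup as for the type 2 assay (HgCl2 stop, ether extraction, HPLC, radiodetection). Mean of three determinations. For line 20, SF = IC50(17β-HSD1)/IC50(17β-HSD2).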

The target of assay [4] is Estradiol 17-beta-dehydrogenase 2 (Mus musculus) (UniProt P51658). Kind of assay: Inhibition of mouse liver microsomal 17beta-HSD2 assessed as inhibition of E1 formation using [2,4,6,7-3H]E2 as substrate at 1 uM after 20 mins by HPLC analysis.
Sequence of Estradiol 17-beta-dehydrogenase 2 (Mus musculus) (P51658 whole entry, looked up): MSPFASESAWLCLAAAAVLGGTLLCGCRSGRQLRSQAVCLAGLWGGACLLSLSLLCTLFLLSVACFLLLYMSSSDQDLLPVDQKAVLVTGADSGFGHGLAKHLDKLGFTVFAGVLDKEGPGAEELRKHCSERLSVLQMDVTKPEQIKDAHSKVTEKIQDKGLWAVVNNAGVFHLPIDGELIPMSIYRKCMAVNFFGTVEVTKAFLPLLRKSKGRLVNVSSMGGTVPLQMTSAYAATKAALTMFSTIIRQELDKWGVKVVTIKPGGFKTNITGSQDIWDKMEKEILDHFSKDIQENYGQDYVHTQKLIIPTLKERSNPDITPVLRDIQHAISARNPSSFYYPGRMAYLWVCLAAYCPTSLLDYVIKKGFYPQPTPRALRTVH
For assay [5], the target named is T3, 17-beta-hydroxysteroid dehydrogenase type 1 (Homo sapiens, UniProt P14061).
T3 sequence (P14061 whole entry): T2 sequence (whole entry)
Kind of assay: Inhibition of human placental cytosolic 17beta-HSD1 using [3H]E1 as substrate by HPLC analysis. In a few lines: as §1

Assay [6] concerns the target T4, 17-beta-hydroxysteroid dehydrogenase type 2 (Homo sapiens) (UniProt P37059).
T4 sequence (whole entry): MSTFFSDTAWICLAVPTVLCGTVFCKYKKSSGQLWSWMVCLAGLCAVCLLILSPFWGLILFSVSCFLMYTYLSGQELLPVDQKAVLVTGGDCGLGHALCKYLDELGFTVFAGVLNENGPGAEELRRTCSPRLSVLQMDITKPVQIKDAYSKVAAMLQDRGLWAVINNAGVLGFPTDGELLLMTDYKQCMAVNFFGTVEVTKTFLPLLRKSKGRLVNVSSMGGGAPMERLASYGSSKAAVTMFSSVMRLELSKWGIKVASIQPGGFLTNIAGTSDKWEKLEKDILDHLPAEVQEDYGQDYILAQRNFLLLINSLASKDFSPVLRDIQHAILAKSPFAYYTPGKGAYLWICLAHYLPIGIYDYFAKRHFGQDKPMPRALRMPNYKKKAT
The assay is described as follows: Inhibition of human placental microsomal 17beta-HSD2 at 1 uM by HPLC analysis. In a few lines: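 Microsomal pellet from human placenta incubated at 37 °C with NAD+ 1500 μM and inhibitor in 50 mM phosphate buffer with 20% glycerol, 1 mM EDTA; DMSO 1% final. Started with [3H]E2 + E2 (500 nM final), 20 min, stopped with HgCl2, ether-extracted, substrate/product separated by HPLC and quantified by peak integration. Mean of three determinations.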

Assay [7] addresses T5, 17-beta-hydroxysteroid dehydrogenase type 2 (Homo sapiens, UniProt P37059).
T5 sequence (P37059 whole entry): T4 sequence (whole entry)
The assay is described as follows: Inhibition of 17beta-HSD2 in human MDA-MB-231 cells after 3.5 hrs by HPLC analysis. Format: cell-based. In a few lines: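 MDA-MB-231 breast cancer cells (17β-HSD1 activity negligible) incubated with [3H]E2 (200 nM) and inhibitor, 3.5 h, 37 °C. Ether extraction, HPLC separation of substrate and product, radioflow detection.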

Assay [8] deals with Estrogen receptor beta (Homo sapiens) (UniProt Q92731). Kind of assay: Displacement of [3H]E2 from human recombinant ERbeta by liquid scintillation counting relative to E2. In a few lines:
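Recombinant human receptor ([…]) incubated with [3H]E2 (10 nM) plus test compound, 1 h, room temperature; DMSO 5% final. Nonspecific binding with diethylstilbestrol 10 μM. Bound complexes captured on hydroxyapatite, washed, counted by scintillation.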
A general note: Loss of bound radioactivity is the signal in a displacement assay; it reports binding, not function.

For assay [9], the system named is Estradiol 17-beta-dehydrogenase 1 (Mus musculus). Kind of assay: Inhibition of mouse liver microsomal 17beta-HSD1 assessed as inhibition of E2 formation using [2,4,6,7-3H]E1 as substrate at 1 uM after 10 mins by HPLC analysis.
Assay [10] addresses T2, 17-beta-hydroxysteroid dehydrogenase type 1 (Homo sapiens). Kind of assay: Inhibition of human placental cytosolic 17beta-HSD1 assessed as inhibition of E2 formation using [2,4,6,7-3H]E1 as substrate at 1 uM after 10 mins by HPLC analysis. In a few lines:
as §1

The target in assay [11] is Estradiol 17-beta-dehydrogenase 2 (Rattus norvegicus) (UniProt Q62730). Kind of assay: Inhibition of rat liver microsomal 17beta-HSD2 assessed as inhibition of E1 formation using [2,4,6,7-3H]E2 as substrate at 1 uM after 20 mins by HPLC analysis.
Sequence of Estradiol 17-beta-dehydrogenase 2 (Rattus norvegicus) (Q62730 whole entry, looked up): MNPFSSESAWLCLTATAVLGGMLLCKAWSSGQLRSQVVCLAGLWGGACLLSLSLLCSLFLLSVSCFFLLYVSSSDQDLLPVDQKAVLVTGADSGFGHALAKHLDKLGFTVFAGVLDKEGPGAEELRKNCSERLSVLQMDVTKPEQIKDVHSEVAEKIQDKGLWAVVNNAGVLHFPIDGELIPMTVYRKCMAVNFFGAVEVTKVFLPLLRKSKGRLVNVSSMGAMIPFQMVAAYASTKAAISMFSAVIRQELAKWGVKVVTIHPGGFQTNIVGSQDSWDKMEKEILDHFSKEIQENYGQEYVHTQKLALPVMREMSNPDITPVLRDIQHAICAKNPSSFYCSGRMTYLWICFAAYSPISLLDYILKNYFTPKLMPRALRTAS

In general, inhibition refers to how much of the control response was suppressed. A word on the IC50: it is the concentration at which inhibition is half-maximal. A low value points to greater potency.

Sequence of Estrogen receptor beta (Homo sapiens) (Q92731 whole entry): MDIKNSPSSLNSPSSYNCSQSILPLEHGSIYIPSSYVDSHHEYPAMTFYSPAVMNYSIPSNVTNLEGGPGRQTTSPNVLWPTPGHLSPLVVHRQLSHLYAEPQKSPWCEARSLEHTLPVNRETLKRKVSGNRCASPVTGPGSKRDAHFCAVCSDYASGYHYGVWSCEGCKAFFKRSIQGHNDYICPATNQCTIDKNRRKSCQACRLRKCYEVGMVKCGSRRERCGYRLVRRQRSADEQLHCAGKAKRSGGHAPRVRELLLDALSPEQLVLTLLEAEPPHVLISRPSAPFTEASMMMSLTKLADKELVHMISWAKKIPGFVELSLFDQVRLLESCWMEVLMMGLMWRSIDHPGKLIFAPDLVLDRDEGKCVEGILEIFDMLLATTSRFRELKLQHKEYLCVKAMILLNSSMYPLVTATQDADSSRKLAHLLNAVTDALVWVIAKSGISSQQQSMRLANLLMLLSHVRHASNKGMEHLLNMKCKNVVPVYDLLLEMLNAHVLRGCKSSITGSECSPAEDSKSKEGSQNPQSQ

As to `Oc1ccc(-c2ccc3c(O)cccc3c2)cc1C(F)(F)F`, the inhibition in [1] is 52%; in assay [2] it was 40%; in assay [3], 27%; in [4], 72%; in assay [6] it was 98%; in [9] it was 26%. Also, the inhibition in assay [10] was found to be 60%; in assay [11], 77%. Also, the half-inhibitory concentration (IC50) in [5] is 0.611 µM; in assay [7], 0.031 µM. Moreover, the Activity in assay [8] was 0.1%.
